INS-1E ATP HTS – INS-1E beta cell protection from cytokine death | hit rate 0.1% among 20,000 | AID 488910 | protection from cytokine-induced ATP loss, % at 10 µM | INS-1E cytokine-induced death, ATP luminescence, 48 h; normalised: neutral wells 0, positive control 100;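 active = mean replicate protection from cytokine-induced ATP loss at least 50% and at least 75% of replicates each reaching 50%; inconclusive = meets only one of the two criteria, mean or replicate share; inactive = fails both the mean and replicate share criteria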
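Test system: INS-1E rat cells | Quantity: 8000 cells per well | Medium: Phenol-red-free RPMI with 5% fetal bovine serum | Reagent: Cytokine cocktail of IFN-γ, TNF-α and IL-1β | Doses: One compound concentration, pin transfer | Timing: 48 h co-treatment, 10 min post-lysis read | Technique: Luminescent ATP assay (CellTiter-Glo)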
T cruzi intra – inhibitors of intracellular Trypanosoma cruzi. intracellular Trypanosoma cruzi in host cells, plate reader. activity score (inhibition), % at 5.01 µM. hit rate 4.9% among 22,000. AID 651903; in the data active = activity score above about 55%; inconclusive = no clear call, values can overlap the other calls;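 also: parasites and compound incubated about four days before reading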
A1 apoptosis 2 – compounds inhibiting A1, read as caspase activation; MEF A1-2A-BIM cells, caspase-Glo luminescence, 3 h; percent of clofoctol response, DMSO zero; caspase activation, % (no concentration beside the values); 24,000 tested, under 10 active; in the data active = caspase activation above about 5.9%; inconclusive = no clear call, values can overlap the other calls; inactive = below about 2.2%
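Material: mouse embryonic fibroblasts co-expressing A1 and BIM (A1-2A-BIM), primed for A1 dependence / Quantity: 2500 cells/well / Buffer or medium: RPMI-1640 growth medium with 10% FBS / Doses: 50 nL compound per well, pinned / Schedule: 3 h compound exposure at 37 °C / Signal: Caspase-Glo luminescence (DEVD substrate) / Measure: Caspase-3/7 activation, seen as rise in luminescence signal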
Large screens that a line does not name were inactive. The sample as a whole holds a higher share of hits than the screen did.

COc1ccc(NC(=O)N(C)C[C@H]2OCCCC[C@H](C)Oc3ccc(NC(=O)Nc4ccc(F)cc4)cc3C(=O)N([C@@H](C)CO)C[C@@H]2C)cc1	none (no result: INS-1E ATP HTS, T cruzi intra)
Cc1ccc(S(=O)(=O)Nc2ccc3c(c2)CC(=O)N([C@H](C)CO)C[C@@H](C)[C@H](CN(C)Cc2ccccc2)O3)cc1	T cruzi intra 67 (no result: A1 apoptosis 2)
C[C@H]1CN([C@@H](C)CO)C(=O)c2cccc(NC(=O)C3CCOCC3)c2O[C@H]1CN(C)Cc1ccc(C(F)(F)F)cc1	none
C[C@H](CO)N1C[C@H](C)[C@H](CN(C)C(=O)Nc2ccc(F)cc2)Oc2c(NC(=O)c3ccc(-c4nccs4)cc3)cccc2C1=O	none (no result: A1 apoptosis 2)
COc1ccc(S(=O)(=O)Nc2ccc3c(c2)CC(=O)N([C@@H](C)CO)C[C@H](C)[C@H](CN(C)Cc2ccccc2)O3)cc1	none
C[C@H](CO)N1C[C@H](C)[C@H](CN(C)Cc2ccc(Cl)c(Cl)c2)Oc2ccc(NS(=O)(=O)c3ccccc3)cc2C1=O	none (no result: INS-1E ATP HTS, A1 apoptosis 2)
C[C@@H]1CN([C@@H](C)CO)C(=O)Cc2cc(NC(=O)Nc3ccc(C(F)(F)F)cc3)ccc2O[C@@H]1CN(C)S(=O)(=O)c1ccc(Cl)cc1	T cruzi intra 81 (no result: A1 apoptosis 2)
C[C@@H]1CN([C@H](C)CO)C(=O)c2cccc(NC(=O)c3ccc(-c4nccs4)cc3)c2O[C@H]1CN(C)C(=O)Nc1ccc(C(F)(F)F)cc1	T cruzi intra 77 (no result: A1 apoptosis 2)
C[C@@H]1CN([C@H](C)CO)C(=O)c2cccc(NC(=O)c3ccc(-c4nccs4)cc3)c2O[C@@H]1CN(C)Cc1ccc2c(c1)OCO2	none
C[C@H](CO)N1C[C@H](C)[C@H](CN(C)Cc2ccc(-c3ccccc3)cc2)Oc2c(NC(=O)NC3CCCCC3)cccc2C1=O	T cruzi intra 69
C[C@@H]1CCCCO[C@H](CN(C)C)[C@H](C)CN([C@H](C)CO)C(=O)c2cc(NC(=O)CCCN(C)C)ccc2O1	none (no result: INS-1E ATP HTS, T cruzi intra)
C[C@@H]1CCCCO[C@H](CN(C)C(=O)Nc2ccc(C(F)(F)F)cc2)[C@@H](C)CN([C@H](C)CO)C(=O)c2cc(NS(=O)(=O)c3cccs3)ccc2O1	none (no result: T cruzi intra, A1 apoptosis 2)
C[C@@H]1CN([C@H](C)CO)C(=O)c2cccc(NS(=O)(=O)c3cccs3)c2O[C@@H]1CN(C)C(=O)Nc1ccc(C(F)(F)F)cc1	T cruzi intra 71
COc1ccc(S(=O)(=O)Nc2cccc3c2O[C@H](CN(C)C(=O)Nc2ccc(F)cc2)[C@@H](C)CN([C@H](C)CO)C3=O)cc1	none (no result: A1 apoptosis 2)
C[C@@H]1CCCCO[C@H](CN(C)C(=O)Nc2ccc(C(F)(F)F)cc2)[C@H](C)CN([C@H](C)CO)C(=O)c2cc(NS(=O)(=O)c3cn(C)cn3)ccc2O1	none (no result: INS-1E ATP HTS, T cruzi intra)
C[C@@H]1CCCCO[C@@H](CN(C)C(=O)Nc2ccc(C(F)(F)F)cc2)[C@@H](C)CN([C@H](C)CO)C(=O)c2cc(NS(=O)(=O)c3cccs3)ccc2O1	T cruzi intra 57
C[C@H]1CN([C@@H](C)CO)C(=O)c2cccc(NC(=O)c3nc4ccccc4s3)c2O[C@@H]1CN(C)Cc1ccc(Oc2ccccc2)cc1	none
C[C@@H]1CN([C@H](C)CO)C(=O)c2cccc(NC(=O)c3ccncc3)c2O[C@H]1CN(C)Cc1ccc(-c2ccccc2)cc1	T cruzi intra 84 (no result: A1 apoptosis 2)
Cc1ccc(F)cc1S(=O)(=O)N[C@@H]1CCN(Cc2ccc3c(c2)OCO3)C1	none (no result: INS-1E ATP HTS, T cruzi intra)
C[C@@H]1CN([C@@H](C)CO)C(=O)c2cccc(NS(=O)(=O)c3cccs3)c2O[C@@H]1CN(C)C(=O)Nc1ccc(F)cc1	none (no result: A1 apoptosis 2)
C[C@H](CO)N1C[C@H](C)[C@H](CN(C)C(=O)Nc2ccccc2)Oc2ncc(C#Cc3ccc(C(F)(F)F)cc3)cc2C1=O	T cruzi intra 83.4 (no result: INS-1E ATP HTS)
CC(C)(C)OC(=O)N1CCC[C@H]1/C=N/NC(=O)CCCCC(=O)NO	none (no result: A1 apoptosis 2)
C[C@H](CO)N1C[C@H](C)[C@H](CN(C)S(=O)(=O)c2ccccc2)Oc2ncc(-c3cc4ccccc4o3)cc2C1=O	T cruzi intra 62 (no result: INS-1E ATP HTS)
C[C@H](CO)N1C[C@H](C)[C@H](CN(C)C(=O)Nc2ccc3c(c2)OCO3)Oc2ccc(NC(=O)c3ccncc3)cc2C1=O	none
C[C@H]1CN([C@@H](C)CO)C(=O)c2cc(NC(=O)Nc3cccc4ccccc34)ccc2O[C@H]1CN(C)S(=O)(=O)c1ccc(F)cc1	T cruzi intra 65 (no result: A1 apoptosis 2)
C[C@@H]1CN([C@H](C)CO)C(=O)Cc2cc(NC(=O)Cc3ccccc3)ccc2O[C@H]1CN(C)Cc1ccc2c(c1)OCO2	none (no result: A1 apoptosis 2)
O=C(O)CCCCCC(=O)NN=C1CCCCCCC1	none
C[C@@H]1CN([C@H](C)CO)C(=O)Cc2cc(NS(=O)(=O)c3ccc(F)cc3)ccc2O[C@@H]1CN(C)Cc1ccc(-c2ccccc2)cc1	T cruzi intra 68.0 (no result: A1 apoptosis 2)
C[C@H](CO)N1C[C@H](C)[C@H](CN(C)C(=O)Nc2ccc(F)cc2)Oc2c(NC(=O)Nc3cccc4ccccc34)cccc2C1=O	T cruzi intra 71

Screening results (PubChem)
